Laboratory results reported in ChEMBL document CHEMBL4038328, “Structure-Guided Optimization of HIV Integrase Strand Transfer Inhibitors” (J Med Chem, 2017).

Legend:
[1] = Inhibition of HIV1 integrase strand transfer activity using 5'-end 32P labeled DNA substrate measured after 2 hrs by PAGE based phosphor imaging method; parameters: species or system Human immunodeficiency virus 1
Outline: (§1)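 Gel-based assay, Mg2+ cofactor: 400 nM integrase with 20 nM DNA substrate 5′-32P-labeled on transferred strand in 50 mM MOPS pH 7.2, 7.5 mM MgCl2, 14 mM 2-mercaptoethanol, inhibitor or DMSO; 2 h at 37 °C. Stopped with formamide/SDS loading buffer; products resolved on 16% denaturing polyacrylamide gels, quantified by phosphorimaging.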

[2] = system: Human immunodeficiency virus 1; assay: Antiviral activity against VSV-G pseudotyped HIV1 harboring wild-type integrase infected in HOS cells pretreated […] for 3 hrs followed by viral infection measured after 48 hrs by luciferase reporter gene assay; format: functional, cell-based; conditions: Human immunodeficiency virus 1, HOS
Outline: (§2)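 Single-round luciferase HIV-1 vector (pNLNgoMIVR−ΔLUC carrying WT or mutant IN) was pseudotyped with VSV-g by calcium phosphate co-transfection of 293 cells, and supernatant was harvested after 48 h. HOS cells were seeded at 4000/well in DMEM with 5% FBS and 5% newborn calf serum. They were pretreated 3 h at 37 °C with 5–0.0001 μM (11 serial dilutions), then infected for 48 h. Luminescence was normalized to untreated cells, and EC50 came from nonlinear regression.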

HOS = assay: Cytotoxicity against HOS cells assessed as reduction in cell viability after 48 hrs by ATPLite luminescence assay; format: cell-based; conditions: human, hos, 48 h
Outline: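 HOS cells seeded at 4000 per well the day before, exposed to compounds over 250 to 0.05 μM at 37 °C for 48 h. ATP measured by luminescence after lysis and 20 min signal development at room temperature.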

[3] = Inhibition of HIV1 integrase 3' processing activity using 5'-end 32P labeled DNA substrate measured after 2 hrs by PAGE based phosphor imaging method; parameters: species or system Human immunodeficiency virus 1; outline: as §1
[4] = system: Human immunodeficiency virus 1; assay: Antiviral activity against VSV-G pseudotyped HIV1 harboring integrase Y143R mutant infected in HOS cells pretreated […] for 3 hrs followed by viral infection measured after 48 hrs by luciferase reporter gene assay; format: functional, cell-based; conditions: Human immunodeficiency virus 1, HOS; outline: as §2
[5] = system: Human immunodeficiency virus 1; assay: Antiviral activity against VSV-G pseudotyped HIV1 harboring integrase N155H mutant infected in HOS cells pretreated […] for 3 hrs followed by viral infection measured after 48 hrs by luciferase reporter gene assay; format: functional, cell-based; conditions: Human immunodeficiency virus 1, HOS; outline: as §2
[6] = system: Human immunodeficiency virus 1; assay: Antiviral activity against VSV-G pseudotyped HIV1 harboring integrase G140S/Q148H double mutant infected in HOS cells pretreated […] for 3 hrs followed by viral infection measured after 48 hrs by luciferase reporter gene assay; format: functional, cell-based; conditions: Human immunodeficiency virus 1, HOS; outline: as §2
[7] = system: Human immunodeficiency virus 1; assay: Selectivity ratio of EC50 for VSV-G pseudotyped HIV1 harboring integrase Y143R mutant infected in HOS cells to EC50 for VSV-G pseudotyped HIV1 harboring wild-type integrase infected in HOS cells; format: functional
Outline: (§3)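 Fold change is the EC50 against the mutant-IN vector divided by the EC50 against the WT-IN vector. Both come from the single-round luciferase infectivity assay in HOS cells, with a 3 h compound pretreatment followed by 48 h infection.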

[8] = system: Human immunodeficiency virus 1; assay: Selectivity ratio of EC50 for VSV-G pseudotyped HIV1 harboring integrase N155H mutant infected in HOS cells to EC50 for VSV-G pseudotyped HIV1 harboring wild-type integrase infected in HOS cells; format: functional; outline: as §3
[9] = system: Human immunodeficiency virus 1; assay: Selectivity ratio of EC50 for VSV-G pseudotyped HIV1 harboring integrase G140S/Q148H mutant infected in HOS cells to EC50 for VSV-G pseudotyped HIV1 harboring wild-type integrase infected in HOS cells; format: functional; outline: as §3
[10] = system: Human immunodeficiency virus 1; assay: Antiviral activity against VSV-G pseudotyped HIV1 harboring integrase G118R mutant infected in HOS cells pretreated […] for 3 hrs followed by viral infection measured after 48 hrs by luciferase reporter gene assay; format: functional, cell-based; conditions: Human immunodeficiency virus 1, HOS; outline: as §2
[11] = system: Human immunodeficiency virus 1; assay: Antiviral activity against VSV-G pseudotyped HIV1 harboring integrase T66I mutant infected in HOS cells pretreated […] for 3 hrs followed by viral infection measured after 48 hrs by luciferase reporter gene assay; format: functional, cell-based; conditions: Human immunodeficiency virus 1, HOS; outline: as §2
[12] = system: Human immunodeficiency virus 1; assay: Antiviral activity against VSV-G pseudotyped HIV1 harboring integrase E92Q mutant infected in HOS cells pretreated […] for 3 hrs followed by viral infection measured after 48 hrs by luciferase reporter gene assay; format: functional, cell-based; conditions: Human immunodeficiency virus 1, HOS; outline: as §2
[13] = system: Human immunodeficiency virus 1; assay: Antiviral activity against VSV-G pseudotyped HIV1 harboring integrase R263K mutant infected in HOS cells pretreated […] for 3 hrs followed by viral infection measured after 48 hrs by luciferase reporter gene assay; format: functional, cell-based; conditions: Human immunodeficiency virus 1, HOS; outline: as §2
[14] = system: Human immunodeficiency virus 1; assay: Antiviral activity against VSV-G pseudotyped HIV1 harboring integrase H51Y mutant infected in HOS cells pretreated […] for 3 hrs followed by viral infection measured after 48 hrs by luciferase reporter gene assay; format: functional, cell-based; conditions: Human immunodeficiency virus 1, HOS; outline: as §2
[15] = system: Human immunodeficiency virus 1; assay: Antiviral activity against VSV-G pseudotyped HIV1 harboring integrase H51Y/R263K double mutant infected in HOS cells pretreated […] for 3 hrs followed by viral infection measured after 48 hrs by luciferase reporter gene assay; format: functional, cell-based; conditions: Human immunodeficiency virus 1, HOS; outline: as §2
[16] = system: Human immunodeficiency virus 1; assay: Selectivity ratio of EC50 for VSV-G pseudotyped HIV1 harboring integrase G118R mutant infected in HOS cells to EC50 for VSV-G pseudotyped HIV1 harboring wild-type integrase infected in HOS cells; format: functional; outline: as §3
[17] = system: Human immunodeficiency virus 1; assay: Selectivity ratio of EC50 for VSV-G pseudotyped HIV1 harboring integrase T66I mutant infected in HOS cells to EC50 for VSV-G pseudotyped HIV1 harboring wild-type integrase infected in HOS cells; format: functional; outline: as §3
[18] = system: Human immunodeficiency virus 1; assay: Selectivity ratio of EC50 for VSV-G pseudotyped HIV1 harboring integrase E92Q mutant infected in HOS cells to EC50 for VSV-G pseudotyped HIV1 harboring wild-type integrase infected in HOS cells; format: functional; outline: as §3
[19] = system: Human immunodeficiency virus 1; assay: Selectivity ratio of EC50 for VSV-G pseudotyped HIV1 harboring integrase R263K mutant infected in HOS cells to EC50 for VSV-G pseudotyped HIV1 harboring wild-type integrase infected in HOS cells; format: functional; outline: as §3
[20] = system: Human immunodeficiency virus 1; assay: Selectivity ratio of EC50 for VSV-G pseudotyped HIV1 harboring integrase H51Y mutant infected in HOS cells to EC50 for VSV-G pseudotyped HIV1 harboring wild-type integrase infected in HOS cells; format: functional; outline: as §3
[21] = system: Human immunodeficiency virus 1; assay: Selectivity ratio of EC50 for VSV-G pseudotyped HIV1 harboring integrase H51Y/R263K double mutant infected in HOS cells to EC50 for VSV-G pseudotyped HIV1 harboring wild-type integrase infected in HOS cells; format: functional; outline: as §3

| Structure (SMILES) | IC50 [1] | EC50 [2] | CC50 (HOS) | IC50 [3] | EC50 [4] | EC50 [5] | EC50 [6] | Ratio EC50 [7] | Ratio EC50 [8] | Ratio EC50 [9] | other results |
| --- | --- | --- | --- | --- | --- | --- | --- | --- | --- | --- | --- |
| Nc1c(C(=O)NCc2ccc(F)cc2F)c(=O)n(O)c2ncc(/C=C/C(=O)NCCO)cc12 | 0.007 µM | 0.196 µM | > 250 µM |  |  |  |  |  |  |  |  |
| O=C(NCc1ccc(F)cc1F)c1c(O)c2ccc(N3CCCCC3)nc2n(O)c1=O | 70 µM |  |  | > 333 µM |  |  |  |  |  |  |  |
| Nc1c(C(=O)NCc2ccc(F)cc2F)c(=O)n(O)c2ncc(CCC(=O)O)cc12 | 0.004 µM | 0.0019 µM | > 250 µM |  | 0.0049 µM | 0.01 µM | 0.195 µM | 3 | 5 | 103 |  |
| O=C(NCc1ccc(F)cc1F)c1c(O)c2cc(CCCCCO)cnc2n(O)c1=O | 0.012 µM | 0.024 µM | > 250 µM | 14.3 µM | 0.0083 µM | 0.032 µM | 0.029 µM | 0.3 | 1 | 1 |  |
| COc1ccc2c(N)c(C(=O)NCc3ccc(F)cc3F)c(=O)n(O)c2n1 | 0.011 µM | 0.03 µM | 2.2 µM | 18 µM | 0.062 µM | 0.4 µM | 3.6 µM | 2 | 13 | 120 |  |
| COC(=O)CNc1c(C(=O)NCc2ccc(F)cc2F)c(=O)n(O)c2nc(N3CCCCC3)ccc12 | 96 µM |  |  | > 333 µM |  |  |  |  |  |  |  |
| CN(C)CCCc1cnc2c(c1)c(N)c(C(=O)NCc1ccc(F)cc1F)c(=O)n2O | 0.014 µM | 0.0061 µM | 5 µM | 3 µM | 0.007 µM | 0.029 µM | 0.032 µM | 1 | 5 | 5 |  |
| Nc1c(C(=O)NCc2ccc(F)cc2F)c(=O)n(O)c2nc(N3CCCCC3)ccc12 | 54 µM |  |  | > 333 µM |  |  |  |  |  |  |  |
| COC(=O)CNc1c(C(=O)NCc2ccc(F)cc2F)c(=O)n(O)c2ncc(CCCCCO)cc12 | 0.004 µM | 0.0033 µM | > 250 µM | 2.1 µM | 0.0035 µM | 0.011 µM | 0.042 µM | 1 | 3 | 13 |  |
| CC(=O)OCCCCCc1cnc2c(c1)c(NCCO)c(C(=O)NCc1ccc(F)cc1F)c(=O)n2O |  | 0.0053 µM | > 100 µM |  | 0.0041 µM | 0.01 µM | 0.0053 µM | 0.8 | 2 | 1 | EC50 [10]: 0.015 µM; EC50 [11]: 0.0012 µM; EC50 [12]: 0.0038 µM; EC50 [13]: 0.0036 µM; EC50 [14]: 0.0074 µM; EC50 [15]: 0.015 µM; Ratio EC50 [16]: 3; Ratio EC50 [17]: 0.2; Ratio EC50 [18]: 0.7; Ratio EC50 [19]: 0.7; Ratio EC50 [20]: 1; Ratio EC50 [21]: 3 |
| CC(C)NC(=O)CCc1cnc2c(c1)c(N)c(C(=O)NCc1ccc(F)cc1F)c(=O)n2O | 0.002 µM | 0.005 µM | > 250 µM |  | 0.0087 µM | 0.011 µM | 0.013 µM | 2 | 2 | 3 |  |
| COc1ccc2c(O)c(C(=O)NCc3ccc(F)cc3F)c(=O)n(O)c2n1 | 0.033 µM | 0.215 µM | 12 µM | 32 µM |  |  |  |  |  |  |  |
